PREPL inhibitor: PREPL enzyme inhibitors, primary screen, biochemical, fluorescence polarization. Prolyl endopeptidase-like (Homo sapiens), Q4J6C6. recombinant PREPL, fluorescence polarization activity-based probe. inhibition, % at 5.96 µM. 320,000 tested, 0.68% active; in the data active means inhibition above about 43%;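 further: 0% = enzyme with DMSO and 100% = wells lacking enzyme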
Target sequence (Q4J6C6 whole entry, looked up): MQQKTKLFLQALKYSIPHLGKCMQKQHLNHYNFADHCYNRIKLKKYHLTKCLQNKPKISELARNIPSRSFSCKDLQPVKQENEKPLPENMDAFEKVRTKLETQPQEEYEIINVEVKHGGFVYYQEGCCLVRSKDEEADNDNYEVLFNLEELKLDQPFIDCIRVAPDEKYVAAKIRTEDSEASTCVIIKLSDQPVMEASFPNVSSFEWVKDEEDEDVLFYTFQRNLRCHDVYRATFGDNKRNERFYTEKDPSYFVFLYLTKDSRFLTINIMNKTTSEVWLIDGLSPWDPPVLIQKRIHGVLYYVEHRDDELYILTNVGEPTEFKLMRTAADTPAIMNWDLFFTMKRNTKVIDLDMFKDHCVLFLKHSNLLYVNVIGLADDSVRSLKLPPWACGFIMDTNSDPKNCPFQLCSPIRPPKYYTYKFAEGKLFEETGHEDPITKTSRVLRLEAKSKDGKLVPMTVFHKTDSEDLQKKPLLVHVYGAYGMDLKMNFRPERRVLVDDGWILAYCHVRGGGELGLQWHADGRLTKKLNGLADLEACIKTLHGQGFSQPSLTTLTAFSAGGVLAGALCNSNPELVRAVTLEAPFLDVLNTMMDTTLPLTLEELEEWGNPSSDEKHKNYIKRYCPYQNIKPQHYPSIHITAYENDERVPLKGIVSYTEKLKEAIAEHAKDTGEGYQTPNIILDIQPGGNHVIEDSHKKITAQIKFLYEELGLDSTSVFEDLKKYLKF
T cruzi inh: inhibitors of intracellular T. cruzi growth, primary screen, luminescence, NIH3T3 host cells; T. cruzi beta-gal in NIH3T3, 90 h; 300,000 tested, 1.4% active; AID 1885, 2009; inhibition, % (no concentration beside the values);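 active means mean inhibition across valid replicates above about 55%, limit read from the data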;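 further: signal also drops with host cell toxicity which is not excluded here; 0% = plate median of DMSO wells and 100% = zero luminescence signal; higher percent means less beta-gal luminescence so fewer parasites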
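Read-out: Parasite load inhibition, % | Test system: Mouse NIH/3T3 fibroblasts infected with β-gal-expressing T. cruzi Tulahuen C4 | Amount: 5,000 cells/well | Medium: DMEM, 2% fetal bovine serum | Signal: GalScreen β-gal luminescence, detergent lysis, 60 min | Timing: 3 h attach, ≥90 h co-culture | Also added: Tulahuen C4 trypomastigotes, 5000/well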
Beta apoptosis: inhibitors of cytokine-induced beta cell apoptosis, primary screen, luminescence | INS-1E cytokine-induced death, ATP luminescence, 48 h; percent of positive-control rescue, neutral wells zero | protection from apoptosis, % (no concentration beside the values) | 300,000 tested, 0.8% active;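 active means Every replicate reaches about 75%, or at least half do and their mean reaches it too, limit read from the data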;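 further: 0% = cytokine-treated negative control wells and 100% = positive control rescue; higher means more ATP so stronger rescue from cytokine killing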
GRIN3A LBD mod: binders of NR3A ligand-binding domain, primary screen, biophysical, differential scanning fluorimetry, uHTS. NR3A LBD differential scanning fluorimetry, Tm shift; 0% = protein alone, 100% = glycine-bound protein. Tm shift relative to glycine control, % at 25 µM. AID 1259313, 2017. 340,000 tested, 2.5% active;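 active means melting temperature shift of at least 10% of the positive control shift, at one fixed dose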
CHOP inhibitor: inhibitors of CHOP promoter induction, primary screen, cell-based, unfolded protein response, luciferase reporter; AID 2732, 2010; 220,000 tested, 3.8% active; inhibition, % at 10 µM; CHO-K1 CHOP-promoter luciferase, tunicamycin-induced, 15-18 h;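 active means compounds that reduced the stress-induced luciferase reporter signal by more than about 70% of percent inhibition, limit read from the data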;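 further: 0% = tunicamycin plus vehicle and 100% = wells without tunicamycin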
CSC inhib: cancer stem cell viability inhibitors, primary screen, luminescence; cancer stem cell-like cells viability; inhibition, % at 7.5 µM; 300,000 tested, 1.1% active; in the data active means inhibition above about 75%; tested in HMLE shEcad cells
* marks the source's active call; other numbers are inactive results; u = inconclusive; x = not tested or not shown. This is a sample that favours compounds with a hit; in the whole collection about 6.7% have one here.

SMILES	PREPL inhibitor	T cruzi inh	Beta apoptosis	GRIN3A LBD mod	CHOP inhibitor	CSC inhib
CC(C)C(NC(=O)COc1ccc2ccccc2c1)C(=O)N/N=C/C=C/c1ccccc1 (stereo unspecified)	3.9	-17.6	-9.4	-5.6	85.9*	0.9
Cc1ccc(C(=O)O)cc1-c1ccc(/C=C2/NC(=O)N(c3ccccc3)C2=O)o1	2.5	-2.8	1.2	0.3	-26.9	-5.5
COC(=O)[C@]1(C)N[C@H](CN(C)S(=O)(=O)c2ccccc2)[C@@H]2C(=O)N(Cc3ccccc3)C(=O)[C@@H]21	31.4	x	-3.8	7.4	x	0.0
C[C@H](NC(=O)c1[nH]cnc1C(=O)Nc1ccc(Cl)cc1)c1ccccc1	-11.9	x	0.2	24.4*	x	59.5
CC(=O)Nc1nnc(SCc2ccc(F)cc2)s1	0.8	6.9	-1.3	-2.1	-11.1	-1.5
c1ccc(N2CC3COc4ccccc4C3=N2)cc1 (stereo unspecified)	x	x	x	16.8*	x	x
CC(C)(C)OC(=O)N1CCC(NC(=O)c2[nH]cnc2C(=O)Nc2cccc(Cl)c2)CC1	9.5	x	10.7	3.9	x	65.9
Cc1ccc(C(CNC(=O)C(=O)Nc2ccc3c(c2)OCCO3)N2CCN(C)CC2)cc1 (stereo unspecified)	-0.2	9.2	x	1.8	x	-19.3
CN(C)c1ccc(N2C(=O)CC(c3ccccc3)CC2=O)cc1	23.4	-3.3	-3.7	2.0	-3.0	10.0
CCN(CC)CCOC(=O)c1cccc(OC)c1	6.9	-8.1	2.3	-1.7	1.3	-0.8
Cc1ccc(CNC(=O)c2cc(-c3cc(C)cc(C)c3O)n[nH]2)cc1	-7.4	30.8	-1.3	11.5*	9.1	-3.5
C[C@H]1[C@H](C)CC[C@]2(C(=O)O)CC[C@]3(C)C(=CC[C@@H]4[C@@]5(C)C[C@@H](O)[C@H](O)C(C)(C)[C@@H]5CC[C@]43C)[C@H]12	-8.3	16.8	2.4	-3.3	72.4*	94.7*
O=C(Nc1nc(=O)c2ccccc2s1)c1ccc(F)cc1	-4.9	u	4.6	-1.3	91.2*	-6.7
O=C(Nc1ccc([N+](=O)[O-])cc1)C(=O)Nc1cccc(C(=O)O)c1	5.5	8.7	27.4	0.4	102.0*	32.4
CN(C(=O)c1ccc(Cl)c([N+](=O)[O-])c1)C1(C)CCS(=O)(=O)C1 (stereo unspecified)	-3.0	-7.7	-4.9	x	x	-6.6
Cc1c(NC(=O)OCCNC(=O)COc2c(Cl)cccc2Cl)sc(=S)n1C	6.4	-3.0	-7.2	2.0	9.2	11.3
CNC(=O)[C@H]1O[C@@H](n2cnc3c(N)ncnc32)C(O)[C@H]1O (stereo partly specified)	x	x	x	x	-8.5	x
C[C@H](NC(=O)c1ccco1)C(=O)NNC(=O)COc1cccc(C(F)(F)F)c1	-2.0	x	-7.0	0.3	x	-9.6
CC(=O)NS(=O)(=O)c1ccc(NC(=O)C2c3ccccc3Oc3ccccc32)cc1	11.9	-4.2	-3.2	11.1*	-2.9	16.1
Cc1ccc(NC(=O)Cn2cnc3c(NCc4ccccc4)ncnc32)cc1C	x	x	x	1.6	x	x
CSc1nc2n(n1)C(c1cccc(F)c1)C(C(=O)Nc1ccc(C)cc1C)=C(C)N2 (stereo unspecified)	-10.7	0.1	15.6	-0.3	34.1	-10.0
Oc1ccc(/C=N/N(Cc2ccccc2)c2ccccc2)c(O)c1O	x	-0.1	x	-1.6	80.4*	x
Cc1ccc(S(=O)(=O)N/N=C2/CC(c3ccccc3)Oc3ccccc32)cc1[N+](=O)[O-] (stereo unspecified)	-12.6	1.1	3.3	24.5*	-14.6	12.7
COc1ccc(O)c(-c2c(-c3ccc(Cl)cc3)n[nH]c2C)c1	13.7	5.3	-2.4	-5.2	30.6	x
O=c1oc2ccccc2cc1-c1cn2ccccc2n1	13.4	-9.6	13.4	0.9	94.8*	35.8
SMILES	PREPL inhibitor	T cruzi inh	Beta apoptosis	GRIN3A LBD mod	CHOP inhibitor	CSC inhib
CCCN1CCc2c(sc(NC(=O)Cc3ccc(F)cc3)c2C(N)=O)C1	4.2	-2.7	-6.1	-2.0	x	-1.3
CC1CCCCN1CCCNC(=O)CN1C(=O)c2cccnc2Oc2ccccc21 (stereo unspecified)	6.0	1.8	-3.9	-0.7	x	-9.5
Cc1onc(-c2ccccc2Cl)c1C(=O)Nc1ccccc1	12.2	-10.0	0.5	4.2	4.6	8.4
Cc1ccnc(Nc2nc(-c3ccccc3)cs2)c1	3.0	19.0	14.4	-6.8	x	12.9
C[C@H]1CN([C@@H](C)CO)C(=O)Cc2cc(NC(=O)C3CC3)ccc2O[C@H]1CN(C)Cc1ccc(Oc2ccccc2)cc1	-6.4	x	-2.5	-15.5	x	69.6
CCn1c(=O)c(C(=O)CN2c3ccccc3CC2C)c(N)n(Cc2ccccc2)c1=O (stereo unspecified)	8.0	2.2	-7.7	-1.7	87.1*	3.3
O=C(c1cc(Cl)nc2ccccc12)N(Cc1nnc(-c2ccccc2Cl)o1)C1CC1	-0.7	17.9	5.6	1.8	x	-2.8
Cc1ccc(NC(=O)c2cc(-c3ccc(C)c(C)c3O)n[nH]2)cc1C	-9.9	-7.7	0.4	34.9*	x	13.7
O=C(/C=C/c1ccc([N+](=O)[O-])s1)N1CCCC1	-2.7	69.3*	-1.3	-0.7	-4.9	14.3
CC1(C)SC(=S)N(NC(=O)Nc2ccccc2)C1N(O)C(=O)Nc1cccc2ccccc12 (stereo unspecified)	-11.8	25.7	-2.3	21.0*	48.2	7.1
O=C(C1=C[C@H](c2csc3ccccc23)C[C@H](OCc2ccc(CO)cc2)O1)N1CCN(Cc2ccccc2)CC1	-11.2	47.5	8.1	-3.5	28.4	-4.4
COc1cc(/C=C2\CC/C(=C\c3ccc(OCCO)c(OC)c3)C2=O)ccc1OCCO	15.2	-7.6	-1.1	-5.5	-10.3	-1.9
C=CCn1c(C)nc2ccccc2c1=O	0.1	-17.5	-2.4	0.4	50.6	-10.4
O=C(NCC1CCCN(Cc2ccc3nonc3c2)C1)c1cccc(C(F)(F)F)c1 (stereo unspecified)	4.4	57.6*	4.1	-4.7	0.6	10.5
COc1ccc(N2CCc3c(C)nc4c(OC)cccc4c32)cc1	31.7	20.4	48.8	-2.2	13.7	54.8
O=C(Nc1ccc(-c2noc(COc3ccccc3Cl)n2)cc1)c1ccco1	-5.2	10.7	x	13.5*	-31.2	2.5
Cc1cccc(NC2=NCC(=O)N2Cc2cccs2)c1	-8.4	-2.6	-2.5	-1.3	-2.9	-14.5
O=C(CCCNC(=O)/C(=C/c1ccc(Br)cc1)NC(=O)c1ccccc1)OCc1ccccc1	-6.8	2.3	-5.5	-10.9	25.6	-7.4
COc1cccc(C(=O)CN(C(=O)c2ccc(Cl)cc2Cl)N2C(=O)c3ccccc3C2=O)c1	9.6	14.3	0.3	0.8	27.7	11.0
NC(=S)N/N=C/c1ccc2cccc(OCc3ccccc3)c2n1	-21.4	44.5	0.8	-2.6	x	-3.2
NC1=NC[C@@H](CC2CCCCC2)N1CCc1cc(C(F)(F)F)cc(C(F)(F)F)c1	35.2	x	108.9*	-2.8	x	139.1*
CCOc1ccc(NC(=O)C2CCN(C(=O)C3CC(=O)N(c4ccc(C)cc4)C3)CC2)cc1 (stereo unspecified)	10.3	6.9	-9.6	-1.7	x	3.2
O=C(O)Cc1cn(-c2ccccc2)nc1-c1ccccc1	14.7	-8.0	-3.9	-1.6	7.2	x
CCOC(=O)c1sc2ccccc2c1NC(=O)c1coc2ccccc2c1=O	19.6	-0.5	-0.7	-1.3	20.7	43.5

From PubChem
